Laboratory results taken from ChEMBL document CHEMBL4699574, “Discovery of Ketone-Based Covalent Inhibitors of Coronavirus 3CL Proteases for the Potential Therapeutic Treatment of COVID-19” (J Med Chem, 2020).
Converted amounts (≈) assume the structure as drawn. The source made the active and inactive calls. The calls are words filed in the database; no cut-off is given here.

Assays:
[1] = target: T1, Cathepsin D (Homo sapiens, UniProt P07339); assay: Inhibition of human cathepsin D
[2] = test system: chymotrypsin; assay: Inhibition of human chymotrypsin at 10 uM relative to control
[3] = test system: pepsin; assay: Inhibition of human pepsin at 10 uM relative to control
[4] = Cytotoxicity against African green monkey Vero 76 cells measured after 66 hrs by neutral red method or cell titer glo-based luminescence assay; settings: chlorocebus sabaeus
[5] = Inhibition of HCV protease; design: species or system Hepacivirus hominis
[6] = test system: rhinovirus A16; assay: Antiviral activity against Human rhinovirus 16 infected in human H1-HeLa cells assessed as reduction in virus-induced cytopathogenicity incubated for 2 to 5 days by XTT dye based analysis; assay type: functional, organism-based; settings: Rhinovirus A
[7] = test system: Hepatitis C virus; assay: Antiviral activity against Hepatitis C virus replicon infected in human Huh-7 cells assessed as reduction in viral RNA synthesis measured after 24 to 72 hrs by Trizol reagent based RT-PCR analysis; assay type: functional, organism-based, Hepacivirus hominis
[8] = Permeability of compound in human Caco-2 cells; assay type: ADME, cell-based
[9] = target: T2, Cathepsin B (Homo sapiens, UniProt P07858); assay: Inhibition of human cathepsin B at 10 uM relative to control
[10] = target: T2, Cathepsin B; assay: Inhibition of human cathepsin B
[11] = Half life in dog at 2 mg/kg, iv; assay type: ADME, organism-based, Canis lupus familiaris; settings: in vivo
[12] = test system: Human immunodeficiency virus 1; assay: Antiviral activity against HIV-1-RF infected in human H9 cells assessed as reduction in virus-induced cytopathogenicity incubated for 7 days by XTT dye based analysis; assay type: functional, organism-based; settings: Human immunodeficiency virus 1, RF, H9, 168 h
[13] = test system: Human coronavirus 229E; assay: microbe, parasite or virus in culture; settings: MRC5, 96 h
[14] = Cytotoxicity against human HuH-7 cells assessed as reduction in cell viability; assay type: cell-based
[15] = Clearance in dog at 2 mg/kg, iv; settings: in vivo
[16] = target: Prothrombin (Homo sapiens, UniProt P00734); assay: Inhibition of human thrombin
[17] = Volume of distribution at steady state in dog at 2 mg/kg, iv; assay type: ADME, organism-based, Canis lupus familiaris; settings: in vivo, read-out: Vdss
[18] = test system: Hepacivirus hominis; assay: Inhibition of HCV protease at 10 uM relative to control
[19] = Cytotoxicity against human H9 cells assessed as reduction in cell viability incubated for 7 days by XTT dye based analysis; settings: time 7 day
[20] = test system: SARS-CoV; assay: Antiviral activity against SARS COV-1 infected in monkey Vero 76 cells assessed as reduction in virus-induced cytopathic effect measured after 66 hrs in presence of p-glycoprotein inhibitor CP100356 by neutral red method or cell titer glo-based luminescence assay; assay type: functional, organism-based; settings: Severe acute respiratory syndrome-related coronavirus, Vero 76, 66 h
How it was run: (§1)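 P-glycoprotein transport inhibitor CP-100356 co-dosed at a fixed 0.5 µM throughout a full dose-response of the test inhibitor in the antiviral cytopathic assay.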

[21] = target: Neutrophil elastase (Homo sapiens, UniProt P08246); assay: Inhibition of human leukocyte elastase
Sequence of Neutrophil elastase (P08246 whole entry): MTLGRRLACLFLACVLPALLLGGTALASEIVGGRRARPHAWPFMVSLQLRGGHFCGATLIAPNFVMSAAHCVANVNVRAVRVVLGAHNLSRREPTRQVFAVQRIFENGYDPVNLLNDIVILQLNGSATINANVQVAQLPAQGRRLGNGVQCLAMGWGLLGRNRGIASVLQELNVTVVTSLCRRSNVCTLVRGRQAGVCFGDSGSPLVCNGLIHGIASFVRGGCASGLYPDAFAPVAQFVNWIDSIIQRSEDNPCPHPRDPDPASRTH

[22] = Half-life in rat at 2 mg/kg, iv; assay type: ADME, organism-based; settings: in vivo
[23] = Cytotoxicity against human H1-HeLa cells assessed as reduction in cell viability measured after 2 to 5 days by XTT assay; assay type: cell-based; settings: time 2-5 day
[24] = Metabolic stability in human liver microsomes assessed as half life; assay type: ADME, Microsome
[25] = Cytotoxicity against human MRC5 cells assessed as reduction in cell viability incubated for 4 days by XTT dye based assay; settings: time 4 day
[26] = Aqueous solubility of compound in 2.5% w/v SBECD, pH 7.4 5 mM citrate buffer, made isotonic with 4.25% dextrose formulation; assay type: physicochemical; settings: 2.5% w/v SBECD in citrate buffer
[27] = Volume of distribution at steady state in monkey at 4 mg/kg, iv; assay type: ADME, organism-based, Macaca mulatta; settings: rhesus monkey, in vivo
[28] = AUC in dog at 2 mg/kg, iv; assay type: ADME, organism-based, Canis lupus familiaris; design: dose 2 mg/kg; settings: in vivo
[29] = Inhibition of HRV protease; design: species or system Human rhinovirus sp.
[30] = target: T1, Cathepsin D; assay: Inhibition of human cathepsin D at 10 uM relative to control
[31] = target: thrombin (Homo sapiens, UniProt P00734); assay: Inhibition of human thrombin at 10 uM relative to control
[32] = Volume of distribution at steady state in rat at 2 mg/kg, iv; assay type: ADME, organism-based; settings: in vivo
[33] = AUC in monkey at 4 mg/kg, iv; assay type: ADME, organism-based, Macaca mulatta; design: dose 4 mg/kg; settings: rhesus monkey, in vivo
[34] = Inhibition of human chymotrypsin
[35] = test system: Human coronavirus 229E; assay: Antiviral activity against Human coronavirus 229E infected in human MRC5 cells assessed as reduction in virus-induced cytopathogenicity incubated for 4 days in presence of p-glycoprotein inhibitor CP100356 by XTT dye based assay; assay type: functional, organism-based; settings: time 4.0 day; how it was run: as §1
[36] = target: Human immunodeficiency virus type 1 protease (Human immunodeficiency virus 1) (UniProt Q72874); assay: Inhibition of HIV1 protease at 10 uM relative to control
[37] = Inhibition of Human coronavirus 229E protease
[38] = Inhibition of SARS-CoV-2 3CL protease using DABCYLKTSAVLQ-SGFRKME-EDANS as peptide substrate in presence of PF-00835231 inhibitor incubated for 60 mins by FRET assay; design: species or system Severe acute respiratory syndrome coronavirus 2
[39] = test system: Human betaherpesvirus 5; assay: Antiviral activity against Human cytomegalovirus AD169 infected in human MRC5 cells assessed as reduction in viral replication measured after 5 days by ELISA; assay type: functional, cell-based; settings: Human betaherpesvirus 5, AD169, MRC5, 120 h
[40] = target: T3, Caspase-2 (Homo sapiens, UniProt P42575); assay: Inhibition of human Caspase 2 at 10 uM relative to control
T3 sequence (P42575 170-325 limits assumed): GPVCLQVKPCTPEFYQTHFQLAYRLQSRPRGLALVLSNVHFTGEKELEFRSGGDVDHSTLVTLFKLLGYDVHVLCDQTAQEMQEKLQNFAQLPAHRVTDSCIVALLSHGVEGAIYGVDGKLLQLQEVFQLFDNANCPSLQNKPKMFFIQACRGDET
T3 sequence (P42575 334-452 limits assumed): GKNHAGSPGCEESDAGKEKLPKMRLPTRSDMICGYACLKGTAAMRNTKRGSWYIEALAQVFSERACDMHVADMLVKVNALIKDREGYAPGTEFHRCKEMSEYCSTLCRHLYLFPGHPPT

[41] = test system: rhinovirus B14; assay: Antiviral activity against Human rhinovirus 14 infected in human H1-HeLa cells assessed as reduction in virus-induced cytopathogenicity incubated for 2 to 5 days by XTT dye based analysis; assay type: functional, organism-based; settings: Rhinovirus B
[42] = target: leukocyte (neutrophil) elastase (Homo sapiens, UniProt P08246); assay: Inhibition of human leukocyte elastase at 10 uM relative to control
Sequence of leukocyte (neutrophil) elastase (P08246 whole entry): as the sequence (P08246 whole entry) above

[43] = AUC in rat at 2 mg/kg, iv; assay type: ADME, organism-based; design: dose 2 mg/kg; settings: in vivo
[44] = Cytotoxicity against human MRC5 cells assessed as reduction in cell viability after 1 to 5 days by XTT dye based assay; settings: time 1-5 day
[45] = target: T3, Caspase-2; assay: Inhibition of human Caspase 2
[46] = Aqueous solubility of compound in 2.5% w/v HPCD formulation; assay type: physicochemical; settings: 2.5% w/v HPCD in water
[47] = target: Human immunodeficiency virus type 1 protease (Human immunodeficiency virus 1, UniProt Q72874); assay: Inhibition of HIV1 protease
[48] = Reversible inhibition of SARS coronavirus Urbani 3CL protease(9985 to 10902) using TAMRA-SITSAVLQSGFRKMK(DABCYL)-OH as substrate measured for 10 mins by FRET assay
How it was run: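 SARS CoV-1 3CLpro FRET assay; each value calculated from at least eight data points, with at least two independent determinations.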

[49] = Inhibition of human pepsin
[50] = Half-life in monkey at 4 mg/kg, iv; assay type: ADME, organism-based, Macaca mulatta; settings: rhesus monkey, in vivo
[51] = Aqueous solubility of compound in 2.5% w/v SBECD, pH 7.4 5 mM phosphate buffer, made isotonic with 4.25% dextrose formulation; assay type: physicochemical; settings: 2.5% w/v SBECD in phosphate buffer, dose 4.6 mg/ml

T1 sequence (P07339 65-162 limits assumed): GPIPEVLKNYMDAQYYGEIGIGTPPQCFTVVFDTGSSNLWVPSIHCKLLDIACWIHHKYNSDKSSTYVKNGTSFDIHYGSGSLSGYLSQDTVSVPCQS
T1 sequence (P07339 169-412 limits assumed): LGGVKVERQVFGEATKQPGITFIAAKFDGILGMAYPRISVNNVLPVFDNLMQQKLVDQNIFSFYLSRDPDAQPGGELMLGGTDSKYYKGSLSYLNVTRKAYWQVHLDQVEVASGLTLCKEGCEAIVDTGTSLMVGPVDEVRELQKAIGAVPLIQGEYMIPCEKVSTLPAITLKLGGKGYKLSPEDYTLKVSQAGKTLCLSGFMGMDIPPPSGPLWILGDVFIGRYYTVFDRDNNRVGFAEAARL

SMILES: COc1cccc2[nH]c(C(=O)N[C@@H](CC(C)C)C(=O)N[C@@H](C[C@@H]3CCNC3=O)C(=O)CO)cc12 [PF-00835231]
- IC50 [1]: > 10 µM
- inhibition at 10 µM [2]: 8%
- inhibition at 10 µM [3]: -2%
- CC50 at 66 h [4]: 452 µM
- IC50 [5]: > 10 µM
- EC50 [6]: > 100 µM
- EC50 [7]: > 320 µM
- permeability [8]: Impermeable
- inhibition at 10 µM [9]: 93%
- IC50 [10]: 1.3 µM
- half-life [11]: 1.3 h
- EC50 [12]: > 32 µM
- EC50 [13]: 0.009 µM
- CC50 [14]: > 320 µM
- clearance [15]: 10.5 mL/min/kg
- IC50 [16]: > 10 µM
- Vd [17]: 0.4 L/kg
- inhibition [18]: 16%
- CC50 at 168 h [19]: > 32 µM
- EC50 [20]: 1.1 µM
- IC50 [21]: > 10 µM
- t1/2 [22]: 1 min
- CC50 [23]: > 1260 µM
- half-life [24]: 1.78 h
- CC50 at 96 h [25]: > 40 µM
- solubility [26]: 4600 µg/mL (≈ 9.73 mM)
- Vdss [27]: 0.6 L/kg
- AUC [28]: 3800 ng·h/mL
- IC50 [29]: 1.7 µM
- inhibition at 10 µM [30]: 3%
- inhibition at 10 µM [31]: -28%
- Vdss [32]: 1.2 L/kg
- AUC [33]: 3800 ng·h/mL
- IC50 [34]: > 10 µM
- Activity [35]: Active
- inhibition [36]: 0%
- IC50 [37]: 0.004 µM
- IC50 [38]: 0.00027 µM
- EC50 [39]: > 100 µM
- inhibition at 10 µM [40]: -20%
- EC50 [41]: > 100 µM
- inhibition at 10 µM [42]: -31%
- AUC [43]: 1200 ng·h/mL
- CC50 [44]: > 100 µM
- IC50 [45]: > 10 µM
- solubility [46]: 6600 µg/mL (≈ 14 mM)
- IC50 [47]: > 10 µM
- IC50 [48]: 0.004 µM
- IC50 [49]: > 10 µM
- t1/2 [50]: 1.6 min
- solubility [51]: 4600 µg/mL (≈ 9.73 mM)
